# Test results reported in ChEMBL document CHEMBL1153046, “Synthesis and antitumor activity of substituted triazolo[4,3-a]pyrimidin-6-sulfonamide with an incorporated thiazolidinone moiety” (2009).
# Legend:
# Assay type in all cases: functional
# BT-549 = test: Growth inhibition of human BT549 cells after 48 hrs by sulforhodamine B assay; settings: BT-549, 48 h
# How it was run: (§1)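 NCI 60-cell-line panel. Cells are grown in RPMI1640 with 5% fetal calf serum and 2 mM L-glutamine, seeded at a density set by growth characteristics, and preincubated 24 h. Compound is tested at a minimum of five concentrations at 10-fold dilution, with 48 h continuous exposure. Viability is read by sulforhodamine B protein assay. GI50, TGI and LC50 come from dose-response curves.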
# [1] = Growth inhibition of human […] cells after 48 hrs by sulforhodamine B assay; settings: for CC50: read-out: LC50 (the source's name); how it was run: as §1
# M14 = test: Growth inhibition of human M14 cells after 48 hrs by sulforhodamine B assay; settings: M14, 48 h; how it was run: as §1
# CAKI-1 = test: Growth inhibition of human Caki1 cells after 48 hrs by sulforhodamine B assay; settings: CAKI-1, 48 h; how it was run: as §1
# MDA-MB-231 = test: Growth inhibition of human MDA-MB-231 cells after 48 hrs by sulforhodamine B assay; settings: MDA-MB-231, 48 h; how it was run: as §1
# SK-MEL-28 = test: Growth inhibition of human SK-MEL-28 cells after 48 hrs by sulforhodamine B assay; settings: SK-MEL-28, 48 h; how it was run: as §1
# UO-31 = test: Growth inhibition of human UO31 cells after 48 hrs by sulforhodamine B assay; settings: UO-31, 48 h
# How it was run: (§2)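 NCI 60-cell-line panel (nine cancer types), with cells grown in RPMI1640 plus 5% fetal calf serum and 2 mM L-glutamine. Cells are seeded at a density that depends on the line and preincubated 24 h. Compounds are then applied at a minimum of five 10-fold dilutions over a 5-log range with 48 h continuous exposure. Viability is read by SRB protein assay, and GI50 is derived from dose-response curves in units of 10^-5 M.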
# SF-539 = test: Growth inhibition of human SF539 cells after 48 hrs by sulforhodamine B assay; settings: SF-539, 48 h; how it was run: as §1
# LOX IMVI = test: Growth inhibition of human LOXIMVI cells after 48 hrs by sulforhodamine B assay; how it was run: as §1
# OVCAR-8 = test: Growth inhibition of human OVCAR8 cells after 48 hrs by sulforhodamine B assay; settings: OVCAR-8, 48 h; how it was run: as §1
# DU-145 = test: Growth inhibition of human DU145 cells after 48 hrs by sulforhodamine B assay; settings: DU-145, 48 h; how it was run: as §1
# T47D = test: Growth inhibition of human T47D cells after 48 hrs by sulforhodamine B assay; how it was run: as §2
# SR = test: Growth inhibition of human SR cells after 48 hrs by sulforhodamine B assay; how it was run: as §2
# [2] = Growth inhibition of human Hs 578T cells after 48 hrs by sulforhodamine B assay; how it was run: as §1
# HOP-62 = test: Growth inhibition of human HOP62 cells after 48 hrs by sulforhodamine B assay; settings: HOP-62, 48 h; how it was run: as §1
# 786-0 = test: Growth inhibition of human 786-0 cells after 48 hrs by sulforhodamine B assay; settings: 786-0, 48 h; for CC50: read-out: LC50 (the source's name); how it was run: as §1
# NCI-H522 = test: Growth inhibition of human NCI-H522 cells after 48 hrs by sulforhodamine B assay; settings: NCI-H522, 48 h; how it was run: as §1
# HCT-15 = test: Growth inhibition of human HCT15 cells after 48 hrs by sulforhodamine B assay; settings: HCT-15, 48 h; how it was run: as §1
# SF-268 = test: Antiproliferative activity against human SF268 cells assessed as cell growth at 100 uM after 48 hrs by alamar blue assay; settings: SF-268, 48 h, read-out: Activity
# How it was run: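 NCI three-cell-line primary screen. Cells are seeded and preincubated in microtiter plates. Compound is added at a single 10^-4 M concentration and cultures are incubated 48 h. The end-point is read with alamar blue. Results are given as percent growth relative to untreated control cells.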
# A549 = test: Growth inhibition of human A549 cells after 48 hrs by sulforhodamine B assay; settings: A549, 48 h; how it was run: as §1
# NCI-H226 = test: Growth inhibition of human NCI-H226 cells after 48 hrs by sulforhodamine B assay; settings: NCI-H226, 48 h; how it was run: as §1
# SK-MEL-2 = test: Growth inhibition of human SK-MEL-2 cells after 48 hrs by sulforhodamine B assay; settings: SK-MEL-2, 48 h; how it was run: as §1
# PC-3 = test: Growth inhibition of human PC3 cells after 48 hrs by sulforhodamine B assay; settings: PC-3, 48 h; how it was run: as §1
# MCF7 = test: Growth inhibition of human MCF7 cells after 48 hrs by sulforhodamine B assay; settings: MCF7, 48 h; how it was run: as §1
# EKVX = test: Growth inhibition of human EKVX cells after 48 hrs by sulforhodamine B assay; how it was run: as §1
# MDA-MB-435 = test: Growth inhibition of human MDA-MB-435 cells after 48 hrs by sulforhodamine B assay; settings: MDA-MB-435, 48 h; how it was run: as §1
# A498 = test: Growth inhibition of human A498 cells after 48 hrs by sulforhodamine B assay; settings: A498, 48 h; how it was run: as §1
# K562 = test: Growth inhibition of human K562 cells after 48 hrs by sulforhodamine B assay; settings: K562, 48 h; how it was run: as §1
# NCI/ADR-RES = test: Growth inhibition of human NCI/ADR-RES cells after 48 hrs by sulforhodamine B assay; how it was run: as §1
# ACHN = test: Growth inhibition of human ACHN cells after 48 hrs by sulforhodamine B assay; settings: for CC50: read-out: LC50 (the source's name); how it was run: as §1
# MOLT-4 = test: Growth inhibition of human MOLT4 cells after 48 hrs by sulforhodamine B assay; settings: MOLT-4, 48 h; for CC50: read-out: LC50 (the source's name); how it was run: as §1
compound,measurement,setting,value
COc1ccc(/C=N/c2nc3[nH]nc(C)n3c(=O)c2S(=O)(=O)NN2C(=O)C(CN3CCOCC3)SC2c2cccs2)cc1 (stereo not drawn),GI50,BT-549,18 µM
same,TGI,BT-549,> 100 µM
same,GI50,[1],3.86 µM
same,TGI,[1],26.2 µM
same,CC50,[1],> 100 µM
same,GI50,M14,6.79 µM
same,LC50 (concentration killing 50% of cells),M14,> 100 µM
same,TGI,M14,38.7 µM
same,GI50,CAKI-1,12.1 µM
same,LC50 (50% lethal concentration),CAKI-1,> 100 µM
same,TGI,CAKI-1,> 100 µM
same,GI50,MDA-MB-231,11.7 µM
same,LC50 (50% lethal concentration),MDA-MB-231,> 100 µM
same,TGI,MDA-MB-231,56.1 µM
same,GI50,SK-MEL-28,82.1 µM
same,TGI,SK-MEL-28,> 100 µM
same,GI50,UO-31,14.5 µM
same,LC50,UO-31,> 100 µM
same,TGI,UO-31,86.4 µM
same,GI50,SF-539,7.24 µM
same,LC50,SF-539,> 100 µM
same,TGI,SF-539,30.4 µM
same,GI50,LOX IMVI,8.97 µM
same,TGI,LOX IMVI,> 100 µM
same,GI50,OVCAR-8,60.6 µM
same,TGI,OVCAR-8,> 100 µM
same,GI50,DU-145,16 µM
same,LC50 (concentration giving 50% net cell kill),DU-145,> 100 µM
same,TGI,DU-145,> 100 µM
same,GI50,T47D,48 µM
same,TGI,T47D,> 100 µM
same,GI50,SR,1.1 µM
same,LC50 (concentration killing 50% of cells),SR,9.2 µM
same,TGI,SR,3.2 µM
same,GI50,[2],13.3 µM
same,LC50 (concentration killing 50% of cells),[2],> 100 µM
same,TGI,[2],82.1 µM
same,GI50,HOP-62,13.9 µM
same,LC50,HOP-62,> 100 µM
same,TGI,HOP-62,> 100 µM
same,GI50,786-0,5.82 µM
same,TGI,786-0,> 100 µM
same,CC50,786-0,> 100 µM
same,GI50,NCI-H522,4.35 µM
same,TGI,NCI-H522,27.3 µM
same,GI50,HCT-15,4.52 µM
same,TGI,HCT-15,71.7 µM
same,growth at 100 µM,SF-268,56%
same,GI50,A549,19.1 µM
same,TGI,A549,> 100 µM
same,GI50,NCI-H226,24.5 µM
same,LC50 (concentration killing 50% of cells),NCI-H226,> 100 µM
same,TGI,NCI-H226,> 100 µM
same,GI50,SK-MEL-2,8.3 µM
same,LC50 (concentration killing 50% of cells),SK-MEL-2,> 100 µM
same,TGI,SK-MEL-2,81.9 µM
same,GI50,PC-3,3.92 µM
same,LC50 (concentration killing 50% of cells),PC-3,> 100 µM
same,TGI,PC-3,95.8 µM
same,GI50,MCF7,3.18 µM
same,TGI,MCF7,> 100 µM
same,GI50,EKVX,54.1 µM
same,TGI,EKVX,> 100 µM
same,GI50,MDA-MB-435,3.26 µM
same,TGI,MDA-MB-435,36 µM
same,GI50,A498,2.67 µM
same,LC50 (concentration giving 50% net cell kill),A498,> 100 µM
same,TGI,A498,15.5 µM
same,GI50,K562,2.34 µM
same,LC50,K562,> 100 µM
same,TGI,K562,11.3 µM
same,GI50,NCI/ADR-RES,9.98 µM
same,TGI,NCI/ADR-RES,64.8 µM
same,GI50,ACHN,5.48 µM
same,TGI,ACHN,> 100 µM
same,CC50,ACHN,> 100 µM
same,GI50,MOLT-4,4.08 µM
same,TGI,MOLT-4,40.6 µM
same,CC50,MOLT-4,> 100 µM
COc1ccc(/C=N/c2nc3[nH]nc(C)n3c(=O)c2S(=O)(=O)NN2C(=O)C(CN3CCOCC3)SC2c2ccc(OC)cc2)cc1 (stereo not drawn),GI50,BT-549,> 100 µM
same,TGI,BT-549,> 100 µM
same,GI50,[1],16.4 µM
same,TGI,[1],44.3 µM
same,CC50,[1],> 100 µM
same,GI50,M14,67.4 µM
same,LC50 (concentration killing 50% of cells),M14,> 100 µM
same,TGI,M14,> 100 µM
same,GI50,CAKI-1,43.3 µM
same,LC50 (50% lethal concentration),CAKI-1,> 100 µM
same,TGI,CAKI-1,> 100 µM
same,GI50,MDA-MB-231,25.3 µM
same,LC50 (50% lethal concentration),MDA-MB-231,> 100 µM
same,TGI,MDA-MB-231,> 100 µM
same,GI50,SK-MEL-28,> 100 µM
same,TGI,SK-MEL-28,> 100 µM
same,GI50,UO-31,39.6 µM
same,LC50,UO-31,> 100 µM
same,TGI,UO-31,> 100 µM
same,GI50,SF-539,75.1 µM
same,LC50,SF-539,> 100 µM
same,TGI,SF-539,> 100 µM
same,GI50,LOX IMVI,21.6 µM
same,TGI,LOX IMVI,62.4 µM
same,GI50,OVCAR-8,31.4 µM
same,TGI,OVCAR-8,> 100 µM
same,GI50,DU-145,28.8 µM
same,LC50 (concentration giving 50% net cell kill),DU-145,> 100 µM
same,TGI,DU-145,> 100 µM
same,GI50,T47D,> 100 µM
same,TGI,T47D,> 100 µM
same,GI50,SR,11.7 µM
same,LC50 (concentration killing 50% of cells),SR,71.5 µM
same,TGI,SR,28.9 µM
same,GI50,[2],41.1 µM
same,LC50 (concentration killing 50% of cells),[2],> 100 µM
same,TGI,[2],> 100 µM
same,GI50,HOP-62,86.6 µM
same,LC50,HOP-62,> 100 µM
same,TGI,HOP-62,> 100 µM
same,GI50,786-0,67.1 µM
same,TGI,786-0,> 100 µM
same,CC50,786-0,> 100 µM
same,GI50,NCI-H522,32.5 µM
same,TGI,NCI-H522,> 100 µM
same,GI50,HCT-15,26.7 µM
same,TGI,HCT-15,> 100 µM
same,growth at 100 µM,SF-268,75%
same,GI50,A549,29.6 µM
same,TGI,A549,> 100 µM
same,GI50,NCI-H226,53.6 µM
same,LC50 (concentration killing 50% of cells),NCI-H226,> 100 µM
same,TGI,NCI-H226,> 100 µM
same,GI50,SK-MEL-2,99.3 µM
same,LC50 (concentration killing 50% of cells),SK-MEL-2,> 100 µM
same,TGI,SK-MEL-2,> 100 µM
same,GI50,PC-3,24.6 µM
same,LC50 (concentration killing 50% of cells),PC-3,> 100 µM
same,TGI,PC-3,> 100 µM
same,GI50,MCF7,77.3 µM
same,TGI,MCF7,> 100 µM
same,GI50,EKVX,93.9 µM
same,TGI,EKVX,> 100 µM
same,GI50,MDA-MB-435,35 µM
same,TGI,MDA-MB-435,> 100 µM
same,GI50,A498,25.5 µM
same,LC50 (concentration giving 50% net cell kill),A498,> 100 µM
same,TGI,A498,69.2 µM
same,GI50,K562,13 µM
same,LC50,K562,80.5 µM
same,TGI,K562,32.3 µM
same,GI50,NCI/ADR-RES,43.1 µM
same,TGI,NCI/ADR-RES,> 100 µM
same,GI50,ACHN,23.1 µM
same,TGI,ACHN,92.6 µM
same,CC50,ACHN,> 100 µM
same,GI50,MOLT-4,13.6 µM
same,TGI,MOLT-4,34.4 µM
same,CC50,MOLT-4,86.8 µM
